Experiments:
[1] = melting temperature; fluorescence melt of hairpins on a sequencing array, two-state fit, raised by 9.35 °C to match UV melts; details: sodium 0.088 M
How it was run: (§1)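 Two-state fits, bootstrapped, provided melting temperature and folding enthalpy from Cy3 fluorescence normalised to pre-quench Cy3 and to control constructs. Library hairpins with annealed Cy3 and quencher oligos were imaged on a sequenced MiSeq flow cell in 50 mM Na-HEPES pH 8.0, 25 mM NaCl, at 2.5 °C intervals up to 60 °C. Four replicates were combined with inverse-variance weighting. A 9.35 °C upward shift was applied to fitted temperatures to match UV melts.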

[2] = folding enthalpy; higher = less favourable; fluorescence melt of hairpins on a sequencing array, two-state fit; details: sodium 0.088 M
How it was run: as §1

Sequence	Tm [1] [°C]	folding enthalpy [2] [kcal/mol]
GGTTATCGAAAGATTACC (((.(((....))).)))	43.5	-31.1
GGTTATGGAAACATAATC (.(((((....))))).)	36	-31.2
GGTTATGGAAACGTAACC (((((.(....).)))))	45.8	-40.6
GGTTCAGGAAACTGAACC (((((((....)))))))	63.8	-41.4
GGTTCAGGAAACTGAATC (.(((((....))))).)	44.2	-30.1
GGTTCAGGAAACTGAGCC ((.((((....)))).))	50	-30.2
GGTTCCACGAAAGTGACC (((..(((....))))))	31.6	-15.1
GGTTCCCGAAAGGGTACC (((.(((....))).)))	57.5	-33.6
GGTTCCGAAAGGAGCACC ((((((....)))..)))	39.1	-13.8
GGTTCCGAAAGGATAACC ((((((....)))..)))	43.5	-20.5
GGTTCCGAAAGGATACC ((((((....))).)))	48.8	-28.1
GGTTCCGGAAACGGAATC (.(((((....))))).)	51.4	-23.9
GGTTCCGGAAACGGGACC (((.(((....))).)))	58.5	-47.1
GGTTCGGGAAACCGAATC (.(((((....))))).)	50.6	-27.1
GGTTCGGGAAACCGAGCC ((.((((....)))).))	58.3	-40.4
GGTTCGGGAAACTGAACC (((((.(....).)))))	53.2	-47.2
GGTTCGGGAAACTGGACC (((.(.(....).).)))	41.2	-29.2
GGTTCTGCGAAAGCAACC (((..(((....))))))	31.1	-12.3
GGTTGAGGAAACCCAACC (((((.(....).)))))	45.2	-39.4
GGTTGAGGAAACTCAGCC ((.((((....)))).))	50	-33.4
GGTTGAGGAAACTCAGTC (..((((....))))..)	30.9	-14.5
GGTTGAGGAAACTTAACC ((((.((....)).))))	39.8	-31.9
GGTTGCACGAAAGTGACC (((..(((....))))))	34.2	-11.2

Sequence	Tm [1] [°C]	folding enthalpy [2] [kcal/mol]
GGTTGCCGAAAGGCTACC (((.(((....))).)))	61.8	-29.6
GGTTGCGAAAGCAAACC ((((((....))).)))	61.8	-20
GGTTGCGAAAGCACTACC ((((((....)))..)))	37.4	-11.9
GGTTGCGAAAGCAGGACC ((((((....)))..)))	37.8	-19.2
GGTTGCGAAAGCAGTACC ((((((....)))..)))	43.3	-16.9
GGTTGCGCGAAAGCGACC (((..(((....))))))	42.8	-18
GGTTGCGGAAACACAACC (((((.(....).)))))	48.4	-40
GGTTGCGGAAACGCAATC (.(((((....))))).)	54.9	-28.9
GGTTGCGGAAACGTAACC ((((.((....)).))))	54	-47.9
GGTTGGAAACAACC (((((....)))))	54.9	-29.6
GGTTGGGGAAACCCAATC (.(((((....))))).)	48.7	-26.2
GGTTGGGGAAACCCGACC (((.(((....))).)))	56.7	-32.4
GGTTGTGAAAACAACC ((((((....))))))	61.5	-40.1
GGTTGTGGAAACATGACC (((..((....))..)))	39.2	-30.9
GGTTTACGAAAGTAGACC (((.(((....))).)))	51	-34.9
GGTTTAGGAAACTAGACC (((.(((....))).)))	37.5	-30.2
GGTTTATCGAAAGATACC (((..(((....))))))	28	-12.3
GGTTTCCGAAAGGATACC (((.(((....))).)))	50.5	-36.7
GGTTTCGAAAGAACACC ((((((....))).)))	37.6	-26.8
GGTTTCGAAAGAAGACC ((((((....))).)))	36.8	-19.5
GGTTTCGAAAGAATCACC ((((((....)))..)))	26.7	-13
GGTTTCGGAAACGAAGCC ((.((((....)))).))	51.4	-28.2
GGTTTGACGAAAGTCACC (((..(((....))))))	30.4	-10.6

Sequence	Tm [1] [°C]	folding enthalpy [2] [kcal/mol]
GGTTTGCGAAAGCAACC (((.(((....))))))	52.4	-17.2
GGTTTGCGAAAGCAGACC (((.(((....))).)))	59.5	-34.8
GGTTTGGAAACAAACC ((((((....))))))	56.5	-41.6
GGTTTTCGAAAGAAACC (((.(((....))))))	44.8	-23.1
GGTTTTCGAAAGAAGACC (((.(((....))).)))	48.1	-31.4
GGTTTTCGAAAGAATACC (((.(((....))).)))	42.3	-30.8
GGTTTTGGAAACAAAACC (((((((....)))))))	58.6	-50.2
GGTTTTGGAAACAGAACC ((((.((....)).))))	42.1	-36.7
GTAAACGAAAGTTCTTAC ((((((....)))..)))	24.7	-11
GTAAACGAAAGTTGTAC ((((((....))).)))	31.2	-13.7
GTAAACGAAAGTTGTTAC ((((((....)))..)))	23.7	-10.1
GTAAACGAAAGTTTATAC ((((((....)))..)))	37.1	-13.4
GTAAACGGAAACGTTTAC (((((((....)))))))	57.8	-47.3
GTAAAGCGAAAGCTCTAC (((.(((....))).)))	35	-14.5
GTAAATGGAAACATTTAC (((((((....)))))))	51.3	-31.5
GTAACACCGAAAGGTTAC (((..(((....))))))	35.6	-14.8
GTAACAGCGAAAGCTTAC (((..(((....))))))	28.6	-10.8
GTAACCGAAAGGTGATAC ((((((....)))..)))	30.7	-12.9
GTAACCGAAAGGTGCTAC ((((((....)))..)))	39.1	-13.1
GTAACCGGAAACGGTTGC (.(((((....))))).)	53.1	-31.8
GTAACGCGAAAGCGCTAC (((.(((....))).)))	51.9	-19.6
GTAACGGAAACGTTAC ((((((....))))))	56.3	-40.2
GTAACGGGAAACCGCTAC (((.(((....))).)))	39.9	-24.4

Sequence	Tm [1] [°C]	folding enthalpy [2] [kcal/mol]
GTAACGGGAAACCGTTGC (.(((((....))))).)	52	-21.2
GTAACGTCGAAAGACTAC (((..(((....))))))	28.7	-11.2
GTAACTGGAAACAGTTAC (((((((....)))))))	56.1	-41.6
GTAAGAACGAAAGTTTAC (((..(((....))))))	24.3	-8.19
GTAAGAGGAAACTCTCAC ((.((((....)))).))	26.3	-14.8
GTAAGAGGAAACTCTTAC (((((((....)))))))	51	-42.2
GTAAGCCCGAAAGGGTAC (((..(((....))))))	28.1	-10.6
GTAAGCCGAAAGGCCTAC (((.(((....))).)))	39.4	-13.7
GTAAGCGAAAGCTTTTAC ((((((....)))..)))	29.7	-11.8
GTAAGCGGAAACGCCTAC (((.(((....))).)))	35.4	-15.8
GTAAGCGGAAACGTTTAC ((((.((....)).))))	43	-28.2
GTAAGGCGAAAGCCATAC (((.(((....))).)))	44.8	-15.3
GTAAGGCGAAAGCCCTAC (((.(((....))).)))	36	-13.5
GTAAGGGGAAACCTTTAC ((((.((....)).))))	33.9	-27.1
GTAAGGGGAAACTCTTAC (((((.(....).)))))	37.6	-34.4
GTAATAGGAAACTATTGC (.(((((....))))).)	34.2	-18.7
GTAATAGGAAACTGTTAC ((((.((....)).))))	36.4	-24.9
GTAATCACGAAAGTGTAC (((..(((....))))))	29.3	-10.9
GTAATCCCGAAAGGGTAC (((..(((....))))))	27.5	-11.1
GTAATCGAAAGATTCTAC ((((((....)))..)))	28.8	-18.5
GTAATCGGAAACGATCAC ((.((((....)))).))	33.9	-25
GTAATGGAAACATTAC ((((((....))))))	46.7	-31.7

Source: the array DNA melting data of Ke et al. (doi:10.1101/2024.01.08.574731)
